Laboratory results taken from ChEMBL document CHEMBL1144665, “Benzyl ether-linked glucuronide derivative of 10-hydroxycamptothecin designed for selective camptothecin-based anticancer therapy” (J Med Chem, 2008).
In brackets after ≈: the same amount, converted by molar mass.

Experiments:
[1] = Aqueous solubility in phosphate buffer at pH 4.0; format: physicochemical
Method in brief: (§1)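 Excess solid equilibrated in 100 mM phosphate buffer (pH 4.0 or 7.0) at 25 °C for 24 h. Filtered through 0.2 µm, diluted in mobile phase and quantified by HPLC with fluorescence detection against calibration curves. Single determination.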

[2] = Aqueous solubility in phosphate buffer at pH 7.0; format: physicochemical; method in brief: as §1
Plasma = test: Stability in 95% human plasma; format: ADME, cell-free
Method in brief: (§2)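 Incubated in 95% human plasma at 37 °C up to 6 h. Aliquots neutralized with 12 mM phosphoric acid, extracted three times with ethyl acetate, dried, redissolved in mobile phase, filtered and analysed by reversed-phase HPLC with fluorescence detection.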

HepG2 [3] = test: Cytotoxicity against human HepG2 cells assessed as inhibition of [3H]thymidine after 48 hrs; format: functional, cell-based
Method in brief: (§3)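 Exponentially growing cells, 5 × 10³/well in RPMI with 10% bovine serum and penicillin/streptomycin, 37 °C, 5% CO₂, exposed to a range of drug concentrations (DMSO final ≤0.5%; vehicle controls). After 48 h, 12 h [³H]thymidine pulse (1 µCi/well); trypsinized cells counted for radioactivity. Triplicate wells, 1–3 experiments; IC50 interpolated from log dose–response curves.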

COLO 205 [4] = test: Cytotoxicity against human Colo 205 cells assessed as inhibition of [3H]thymidine after 48 hrs; format: functional, cell-based; method in brief: as §3
HT-29 [5] = test: Cytotoxicity against human HT29 cells assessed as inhibition of [3H]thymidine after 48 hrs; format: functional, cell-based; method in brief: as §3
[6] = Cytotoxicity against human H298 cells assessed as inhibition of [3H]thymidine after 48 hrs; format: functional, cell-based; method in brief: as §3
[7] = Prodrug hydrolysis by Escherichia coli beta-glucuronidase assessed as release of 10-hydroxycamptothecin at pH 7.0; format: ADME; design: scale not given: the % may be the effect or the level left; settings: buffer
Method in brief: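 Substrate incubated with E. coli β-glucuronidase (0.1 µg/mL) in pH 7.0 phosphate buffer at 37 °C. Aliquots taken over time; substrate and released 10-hydroxycamptothecin quantified by fluorescence-detected reversed-phase HPLC. Triplicate determinations.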

Escherichia coli [8] = test: Activity of Escherichia coli beta-glucuronidase
Method in brief: (§4)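 Prodrug at various concentrations incubated with 0.125 µg/mL E. coli β-glucuronidase, pH 7.0, 37 °C, 20 min; stopped with ice-cold MeOH to precipitate protein. Substrate and released 10-hydroxycamptothecin quantified by reversed-phase HPLC with fluorescence detection (ex 397, em 482 nm) against standard calibration curves; Km, Vmax and Vmax/Km derived.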

Escherichia coli [9] = test: Ratio of […] of Escherichia coli beta-glucuronidase; method in brief: as §4
COLO 205 [10] = test: Cytotoxicity against human Colo 205 cells assessed as inhibition of [3H]thymidine in presence of beta-glucuronidase after 48 hrs; format: functional, cell-based
Method in brief: (§5)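 As the plain [³H]thymidine assay (5 × 10³ cells/well, RPMI/10% serum, 48 h exposure, then 12 h 1 µCi/well pulse, scintillation counting), but β-glucuronidase (5 µg/mL; 1 µg/well) added together with drug. Triplicate wells, 1–3 experiments; IC50 interpolated from log dose–response curves.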

HepG2 [11] = test: Cytotoxicity against human HepG2 cells assessed as inhibition of [3H]thymidine in presence of beta-glucuronidase after 48 hrs; format: functional, cell-based; method in brief: as §5
HT-29 [12] = test: Cytotoxicity against human HT29 cells assessed as inhibition of [3H]thymidine in presence of beta-glucuronidase after 48 hrs; format: functional, cell-based; method in brief: as §5
[13] = Cytotoxicity against human H298 cells assessed as inhibition of [3H]thymidine in presence of beta-glucuronidase after 48 hrs; format: functional, cell-based; method in brief: as §5
[14] = Stability in human plasma assessed as degradation after 10 mins; format: ADME, cell-free; settings: read-out: Activity; method in brief: as §2

SMILES | solubility [1] | solubility ([2]; phosphate buffer, read-out: Solubility) | Stability (Plasma) | IC50 (HepG2 [3]) | IC50 (COLO 205 [4]) | IC50 (HT-29 [5]) | IC50 [6] | Activity [7] | Km (Escherichia coli [8]) | Vmax (Escherichia coli [8]) | Ratio (Escherichia coli [9]) | IC50 (COLO 205 [10]) | IC50 (HepG2 [11]) | IC50 (HT-29 [12]) | IC50 [13] | solubility ([2]; buffer) | metabolised at 10 min [14]
CC[C@@]1(O)C(=O)OCc2c1cc1n(c2=O)Cc2cc3cc(OCc4ccc(O[C@@H]5O[C@H](C(=O)O)[C@@H](O)[C@H](O)[C@H]5O)c([N+](=O)[O-])c4)ccc3nc2-1 | 1100 µM (≈ 761 µg/mL) | 2600 µM (≈ 1800 µg/mL) | Stable | 56.5 nM | 94.2 nM | 97.8 nM | 91.1 nM | > 50% | 0.18 µM | 2.7 µM/min | 15 min⁻¹ | 10.2 nM | 6.6 nM | 10 nM | 11.1 nM | – | –
CC[C@@]1(O)C(=O)OCc2c1cc1n(c2=O)Cc2cc3c(NC(=O)OCc4ccc(O[C@@H]5O[C@H](C(=O)O)[C@@H](O)[C@H](O)[C@H]5O)cc4)cccc3nc2-1 | – | – | – | – | – | – | – | – | 30 µM | 0.86 µM/min | 0.03 min⁻¹ | – | – | – | – | – | –
CC[C@@]1(O)C(=O)OCc2c1cc1n(c2=O)Cc2cc3cc(O)ccc3nc2-1 [HYDROXYCAMPTOTHECIN] | 13.7 µM (≈ 4.99 µg/mL) | – | – | 5.4 nM | 9.1 nM | 8.8 nM | 6.9 nM | – | – | – | – | – | – | – | – | 137 µM (≈ 49.9 µg/mL) | –
CC[C@@]1(O)C(=O)OCc2c1cc1n(c2=O)Cc2cc3cc(OC(=O)OCc4ccc(O[C@@H]5O[C@H](C(=O)OC)[C@@H](O)[C@H](O)[C@H]5O)cc4)ccc3nc2-1 | – | – | – | – | – | – | – | – | – | – | – | – | – | – | – | – | 70%
